Results from different studies.
Compare with care: the assays were run in different laboratories.
Target: Death-associated protein kinase 1 (DAPK1, Homo sapiens, UniProt P53355)

SMILES	test	conditions	remaining binding [%]
CN(C)c1nccc(-c2cnc3ncccn23)n1	binding	1 µM	92
O=C(NCC1CCOCC1)c1n[nH]cc1NC(=O)c1c(F)cccc1F	binding, competition with immobilised ligand	1 µM	96
FC(F)(F)c1ccc2c(c1)nc(-c1cccnc1)n2C1CC1	cell-free assay, competition with immobilised ligand	1 µM	100
FC(F)(F)Oc1cccc(-c2cnc3ccc(-c4ccncc4)nn23)c1	cell-free assay, competition with immobilised ligand	5 µM	89
CNC(=O)[C@@H]1CC[C@@H](n2c(-c3ccc4cnccc4c3)nc3ccc(C(=O)NCc4cccc(C(N)=O)c4)cc32)C1	binding, competition with immobilised ligand	1 µM	100
CC1CCCN1c1nccc(-c2cnn3ncccc23)n1 (centres unmarked)	binding	1 µM	99
CS(=O)(=O)c1cc(C2(NC(=O)c3cncc4c3cnn4-c3ccc(F)cc3)CC2)ccn1	cell-free assay, competition with immobilised ligand	1 µM	83
O=C(c1ccc(Nc2ncc(Cl)c(-c3cc4ccccc4s3)n2)cc1)N1CCC(N2CCCC2)CC1	binding, competition with immobilised ligand	1 µM	20
CC(=O)N1CCC(c2ccc(C(=O)NC3=NCCN3)cc2C(F)(F)F)CC1	cell-free assay, competition with immobilised ligand	1 µM	100
CN(c1nccc(-c2cnn3ncccc23)n1)C1CC1	binding	1 µM	100
Nc1c(C(=O)NCc2ccc(C(=O)NCCCC3CCCCC3)cc2)cnn1-c1ccccc1	cell-free assay, competition with immobilised ligand	0.1 µM	92
C[C@@H](c1ccc(-n2cnc3c(N)ncnc32)cc1)N1CCc2nn(C)c(Cc3ccccc3)c2C1=O	binding, competition with immobilised ligand	0.1 µM	95
CN(CCCC(F)(F)F)c1nccc(-c2cnn3ncccc23)n1	binding	1 µM	100
CCCOc1ccc([C@H]2[C@H](C(=O)O)[C@@H](c3ccc4c(c3)OCO4)CN2CC(=O)Nc2c(CC)cccc2CC)cc1	cell-free assay, competition with immobilised ligand	1 µM	90
O=C(c1ccc(Nc2ncc(Cl)c(-c3ccc(Cl)s3)n2)cc1)N1CCC(N2CCCC2)CC1	binding, competition with immobilised ligand	1 µM	17
NS(=O)(=O)c1cc(NC(=O)C2(c3ccccc3Cl)CC2)ccc1Oc1cccc(Cl)c1	cell-free assay, competition with immobilised ligand	1 µM	98
C[C@H]1CCN(c2nccc(-c3cnn4ncccc34)n2)C1	binding	1 µM	71
Nc1ncc2c(n1)-c1c([nH]c3ccc(C#CC4CC4)cc13)CCCC2	binding, competition with immobilised ligand	1 µM	87
c1cnn2ncc(-c3ccnc(N4CCC45COC5)n3)c2c1	binding	1 µM	79
O=C(NCCCN1CCOCC1)c1ccc(Nc2nccc(-c3cc4ccccc4s3)n2)cc1	binding, competition with immobilised ligand	1 µM	18
